Assay outcomes deposited in PubChem BioAssay by several laboratories.
Many of the other results were omitted from the sample, so hits are more common in it than they were.
XBP1 UPR activ: activators of adaptive arm of unfolded protein response (XBP1); CHO-XBP1 luciferase reporter, IRE1-XBP1 UPR activation, luminescence; percent of tunicamycin response, DMSO as zero; activation, % at 20 µM; hit rate 0.33% among 330,000; AID 463104;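 active = versus positive control, 20 µM dose yields 30% or more activation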
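incubation = overnight seeding at 37 °C, 6 h compound treatment at 37 °C | assay system = CHO-XBP1 cells stably carrying IRE1-XBP1-driven luciferase reporter | input = 1000 cells per well | detection = luciferase luminescence | dosing = single point, 20 µM final compound, 1% DMSO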
697 NFkB inh: lowers PMA/ionomycin-induced NF-kB signal in 697 B cells. 697 B-cell NF-kB luciferase reporter, 16 h. inhibition, % at 4 µM. hit rate 0.33% among 330,000; in the data active = inhibition above about 35%
CHOP inh: blocks CHOP induction under ER stress; CHO-K1 CHOP-promoter luciferase, tunicamycin-induced, 15-18 h; inhibition, % at 10 µM; hit rate 3.8% among 220,000;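 active = compounds that reduced the stress-induced luciferase reporter signal by more than about 70% of percent inhibition, limit read from the data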
CHOP UPR activ: activators of apoptotic arm of unfolded protein response (CHOP); CHO-CHOP luciferase reporter, UPR activation, luminescence; percent of tunicamycin response over DMSO baseline; activation, % at 10 µM; hit rate 0.34% among 330,000; AID 449763;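 active = at 10 µM dose, activation of 40% or more, normalized to positive control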
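assay system = CHO CHOP reporter cells | amount = 500 CHO-CHOP cells per well | buffer or medium = F12 with 10% FBS | incubation = 16-18 h cell attachment, then 6 h compound exposure, 37 °C | detection = luminescence read with Steady-Glo | read-out = percent activation relative to tunicamycin control | controls = tunicamycin high control, DMSO low control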
Jurkat NFkB inh: inhibitors of the PMA/ionomycin-induced NF-kB reporter in Jurkat cells; PMA/ionomycin-induced NF-kB luciferase reporter, luminescence; inhibition, % at 4 µM; hit rate 0.53% among 330,000; in the data active = inhibition above about 50%
697 NFkB conf: inhibitors of the PMA/ionomycin-induced NF-kB reporter in 697 B cells, retest | 697 B-cell NF-kB luciferase, 16 h | AID 449746 | shares compounds with 697 NFkB inh | inhibition, % at 4 µM | hit rate 35% among 2,000; in the data active = inhibition mostly above about 28%, no sharp cut-off; inactive = mostly below about 22%
CHOP UPR conf: apoptotic UPR (CHOP) activation, confirmed. shares compounds with CHOP UPR activ. CHO-CHOP cells, CHOP-luciferase reporter luminescence; percent of tunicamycin response, DMSO as zero. activation, % at 10 µM. hit rate 64% among 1,000; in the data active = activation above about 33%
UPR XBP1 confirm: confirmation of adaptive unfolded protein response (XBP1) activators. shares compounds with XBP1 UPR activ. CHO-XBP1 IRE1-XBP1 luciferase reporter, luminescence. activation, % at 20 µM. hit rate 63% among 1,000;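 active = reporter signal at least 30% of the positive control's activation in two or more of four replicate wells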
Each line names hits and unclear results; the compound was inactive in the other large screens (follow-up assays come after a bar, where shown).

NC(=S)N=Nc1c(O)n(Cc2ccccc2)c2ccccc12	697 NFkB inh 44.7 | 697 NFkB conf 38.7
O=C(Nc1ccc2ccccc2c1)c1ccccc1O	none (no result: CHOP inh) | 697 NFkB conf inactive
COc1cc(NC(=O)c2cc(C(C)C)on2)c(OC)cc1Cl	none
O=C(CCCC(=O)OCC(=O)c1ccc(Cl)cc1)NC1CCCCC1	none (no result: CHOP inh)
Cn1c(=O)c2c(SCC(=O)Nc3ccccc3F)nc(-c3ccccc3F)nc2n(C)c1=O	XBP1 UPR activ 355, 697 NFkB inh 48, CHOP UPR activ 55 (no result: CHOP inh) | 697 NFkB conf 12 | CHOP UPR conf 101 | UPR XBP1 confirm 73
Cc1ccc(-n2nc3c(=O)n(CCCC(=O)NCc4ccc(F)cc4)nc(C)c3c2C)cc1	697 NFkB inh 39.1 (no result: CHOP inh) | 697 NFkB conf inactive
O=C1N/C(=C\c2nc3ccccc3s2)c2ccccc21	none | 697 NFkB conf inactive
Oc1c(CN2CCc3ccccc3C2)cc(Cl)c2cccnc12	CHOP UPR activ 86 (no result: CHOP inh) | CHOP UPR conf 325
COC(=O)c1ccc(-n2c(C)cc(C(=O)CCl)c2C)cc1	XBP1 UPR activ 74, CHOP inh 90, CHOP UPR activ 502 | CHOP UPR conf 268 | UPR XBP1 confirm inactive
COc1ccccc1C(=O)NCCC(=O)N(C)Cc1ccc(C)o1	none (no result: CHOP inh)
CC1=CC(C)(C)Nc2ccc(OC(=O)CN3C(=O)CCC3=O)cc21	697 NFkB inh 65, CHOP UPR activ 87 | 697 NFkB conf 48 | CHOP UPR conf 92
CCn1cc([N+](=O)[O-])c(C(=O)N2N=C(c3ccc4ccccc4c3)CC2c2ccccc2O)n1 (centres undefined)	none
O=C(Oc1c(CN2CCOCC2)cc(Cl)c2cccnc12)c1ccccc1F	CHOP UPR activ 79 | CHOP UPR conf 70
CN(C)CCNCCCOc1ccccc1-c1ccccc1	none
O=C(CCCN1C(=O)S/C(=C\C=C\c2ccccc2)C1=O)Nc1ccc(O)cc1	697 NFkB inh 40, CHOP UPR activ 64 (no result: CHOP inh) | 697 NFkB conf 32 | CHOP UPR conf inactive
O=C1CN(C(=O)COc2cccc(F)c2)c2ccccc2N1	none
Oc1[nH]c2ccccc2c1N=Nc1nc(Nc2ccccc2)nc(N2CCOCC2)n1	XBP1 UPR activ 86, 697 NFkB inh 53 | 697 NFkB conf 52 | UPR XBP1 confirm inactive
CCc1ccccc1Nc1nc(N)nc(COC(=O)c2cccn2C)n1	none | 697 NFkB conf inactive
O=C(c1ccc(S(=O)(=O)Nc2ccccc2F)cc1)N1CCN(c2ccccn2)CC1	none (no result: CHOP inh)
CCc1c(C2(O)CCCCC2)[nH]c2cnccc12	none (no result: CHOP inh)
O=C(O)CCc1nn2c3ccccc3n(CC(=O)O)c2nc1=O	none
COc1cc(/C=C/c2ccc3cccc(O)c3n2)cc(Cl)c1OC	XBP1 UPR activ 66 (no result: CHOP inh) | 697 NFkB conf inactive | UPR XBP1 confirm inactive
Nc1nn(-c2ccccc2)c(N)c1N=Nc1ccccc1F	none | 697 NFkB conf inactive
CCCCc1ccc(NC(=O)Nc2cc(C)nn2C)cc1	none (no result: CHOP inh)
COc1ccc(C(C)(C)C)cc1NC(=O)COC(=O)CSCc1c(C)noc1C	none (no result: CHOP inh)
CC(=O)c1cccc(NC(=O)c2cnn3ccccc23)c1	none
CCOC(=O)c1cc(NC(=O)c2ccc(Cl)cc2)c(=O)n2c1oc1ccc(Cl)cc12	XBP1 UPR activ 39, CHOP UPR activ 70 | CHOP UPR conf inactive | UPR XBP1 confirm 45
COc1ccc(-c2cc3ccc(OC)cc3cn2)cc1	none (no result: CHOP inh) | 697 NFkB conf inactive
C[C@H](CO)N1C[C@H](C)[C@@H](CN(C)Cc2ccc(C(=O)O)cc2)Oc2ccc(NS(=O)(=O)c3cn(C)cn3)cc2C1=O	none (no result: CHOP inh)
c1coc(CNc2c3c(nc4ncnn24)CCCC3)c1	none
O=C(Cc1ccc(Cl)cc1)Nc1ccc(-c2nnc(-c3ccco3)o2)cc1	none
CC1CCCC(NCC(=O)Nc2ccc(C(N)=O)cc2)C1C (centres undefined)	none
CN(C)C(=O)CCc1ccc2c3c([nH]c2c1)[C@]1(CCc2ccccc2)[C@@H](C(=O)N2CCCCC2)C[C@H](CC(=O)NCc2ccco2)C(=O)N1CC3	XBP1 UPR activ 33, 697 NFkB inh 39 (no result: CHOP inh, Jurkat NFkB inh) | 697 NFkB conf inactive | UPR XBP1 confirm inactive
COc1ccc(C(=O)Nc2ccc3ccccc3n2)c(OC)c1OC	none (no result: CHOP inh) | 697 NFkB conf inactive
CC(C)Oc1ccc(S(=O)(=O)N2CCOCC2)cc1NC(=O)c1cc([N+](=O)[O-])ccc1N1CCOCC1	none (no result: CHOP inh)
Cc1nc2ccc(Br)cc2c2c1CC(CO)O2 (centres undefined)	none (no result: CHOP inh)
O=C(CCCl)Nc1nc2c(s1)CCc1ccccc1-2	none (no result: CHOP inh) | 697 NFkB conf inactive
Cc1c(/N=C(\[O-])Nc2ccc(Br)cc2)sn[n+]1C	none | 697 NFkB conf inactive
O=C(/C(=N/N=C/c1ccc(O)c(O)c1)c1ccccc1)c1ccccc1	XBP1 UPR activ 41, CHOP UPR activ 86 | CHOP UPR conf 63 | UPR XBP1 confirm 30
Cc1ccc(NC(=O)COc2ccc(/C=C3/SC(=Nc4ccccc4)N(Cc4cccnc4)C3=O)cc2)cc1	XBP1 UPR activ 63, CHOP UPR activ 84 | CHOP UPR conf 152 | UPR XBP1 confirm 60
CN(C)C(=O)CSc1cccc2cccnc12	CHOP UPR activ 214 | CHOP UPR conf 205
CCNC(=O)CON=C1c2ccccc2-c2ccccc21	none
CSCC[C@H](N)C(=O)N1CCC(C(=O)N[C@H](C)C(=O)NC(C)c2ccccc2)CC1 (some centres undefined)	none (no result: CHOP inh)
N#CC1(C#N)COC23CCCCC2C1(C#N)C(=N)O3 (centres undefined)	CHOP UPR activ 65 | CHOP UPR conf 55
O=C(CSC(=S)N1CCCC1)c1cc(Br)cc(Br)c1O	CHOP UPR activ 71 | CHOP UPR conf 45
CC(C)C(=O)N1CCN(c2ccc(NC(=O)c3ccc([N+](=O)[O-])o3)cc2)CC1	CHOP UPR activ 108 | CHOP UPR conf 71
O=C(/C=C\Nc1ccc2c(c1)OCO2)c1cccs1	none
O=C(NCc1cccc(Cl)c1)N1CCN(S(=O)(=O)c2ccccc2F)CC1	none (no result: CHOP inh)
O=C(Nc1ccc(-c2nc3ncccc3o2)cc1)c1ccc([N+](=O)[O-])o1	CHOP UPR activ 313 (no result: CHOP inh) | CHOP UPR conf 135
O=C(c1cccc(S(=O)(=O)N2CCc3ccccc32)c1)N1CCN(c2ccccn2)CC1	none | 697 NFkB conf inactive
C=C1C(=O)C=C[C@]2(C)C[C@@H]3OC(=O)[C@](C)(O)[C@H]3C[C@@H]12	CHOP UPR activ 59 | 697 NFkB conf inactive | CHOP UPR conf 56
COc1ccc2cc1Oc1ccc(cc1)CC1c3c(cc(OC)c4c3Oc3cc5c(cc3O4)CCNC5C2)CCN1C (centres undefined)	XBP1 UPR activ 52, CHOP UPR activ 41 | CHOP UPR conf 39 | UPR XBP1 confirm 30
